Laboratory results taken from ChEMBL document CHEMBL3593206, “SAR Studies of Exosite-Binding Substrate-Selective Inhibitors of A Disintegrin And Metalloprotease 17 (ADAM17) and Application as Selective in Vitro Probes” (J Med Chem, 2015).

How the values were obtained:
[1] = target: T1, Disintegrin and metalloproteinase domain-containing protein 10 (Homo sapiens, UniProt O14672); test: Inhibition of ADAM10 (unknown origin) preincubated for 30 mins followed by substrate addition measured every 30 mins for 2 hrs by fluorescence assay
T1 sequence (O14672 whole entry): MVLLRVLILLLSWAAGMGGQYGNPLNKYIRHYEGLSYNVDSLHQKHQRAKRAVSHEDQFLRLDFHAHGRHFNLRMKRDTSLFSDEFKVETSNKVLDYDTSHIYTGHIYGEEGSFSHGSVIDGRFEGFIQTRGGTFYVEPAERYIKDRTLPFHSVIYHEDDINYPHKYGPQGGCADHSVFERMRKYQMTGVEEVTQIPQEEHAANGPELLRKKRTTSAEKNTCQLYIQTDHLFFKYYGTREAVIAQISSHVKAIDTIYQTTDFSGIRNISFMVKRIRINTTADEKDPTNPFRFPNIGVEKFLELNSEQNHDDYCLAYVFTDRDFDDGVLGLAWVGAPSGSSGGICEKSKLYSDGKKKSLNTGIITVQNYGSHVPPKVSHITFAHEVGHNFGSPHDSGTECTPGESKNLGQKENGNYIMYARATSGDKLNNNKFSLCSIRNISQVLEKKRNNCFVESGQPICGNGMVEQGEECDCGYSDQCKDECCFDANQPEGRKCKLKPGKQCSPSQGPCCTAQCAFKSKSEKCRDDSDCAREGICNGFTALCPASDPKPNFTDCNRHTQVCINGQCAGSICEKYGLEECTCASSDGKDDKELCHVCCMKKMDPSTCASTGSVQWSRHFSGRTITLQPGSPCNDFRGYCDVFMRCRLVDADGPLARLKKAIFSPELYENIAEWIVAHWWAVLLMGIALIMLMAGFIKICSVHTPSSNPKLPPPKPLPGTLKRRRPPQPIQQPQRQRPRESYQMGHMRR
Method in brief: (§1)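 Enzyme at 30 nM (3× solution) in 10 mM Hepes, 0.001% Brij-35, pH 7.5. Inhibitor series of 10 points, 1:3, from 300 μM, preincubated 30 min at RT. Glycosylated substrate added from a 30 μM 3× solution. Fluorescence (ex 360/em 460 nm) read every 30 min for 2 h. Inhibition taken from hydrolysis rates against substrate-only and substrate-plus-enzyme wells.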

[2] = target: T2, Disintegrin and metalloproteinase domain-containing protein 17 (Homo sapiens, UniProt P78536); test: Inhibition of ADAM17 (unknown origin) preincubated for 30 mins followed by substrate addition measured every 30 mins for 2 hrs by fluorescence assay; method in brief: as §1
[3] = target: T3, Matrix metalloproteinase-9 (Homo sapiens, UniProt P14780); test: Inhibition of MMP9 (unknown origin) using Mca-KLPGL-Dnp-AR as substrate preincubated for 30 mins followed by substrate addition measured after 1 hr by fluorescence assay
Method in brief: (§2)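 Inhibitor as 10-point 1:3 dilutions from 300 μM, 30 min at RT. Substrate added from a 30 μM 3× solution. Single fluorescence read (ex 324/em 393 nm) after 1 h at RT.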

[4] = target: T2, Disintegrin and metalloproteinase domain-containing protein 17; test: Inhibition of ADAM17 in HTSMC assessed as inhibition of LPS-stimulated IL-8 shedding at 10 uM preincubated for 30 mins followed by LPS challenge measured after 4 to 24 hrs by ELISA
Method in brief: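 HTSMCs stimulated with LPS for IL-8 release; compounds at 10 μM. Mean ± SEM, n = 3 from three independent experiments; one-way ANOVA with Dunnett post hoc test.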

[5] = target: T2, Disintegrin and metalloproteinase domain-containing protein 17; test: Inhibition of ADAM17 (unknown origin) at 100 uM preincubated for 30 mins followed by substrate addition measured every 30 mins for 2 hrs by fluorescence assay relative to control; method in brief: as §1
[6] = target: T2, Disintegrin and metalloproteinase domain-containing protein 17; test: Inhibition of ADAM17 in human THP1 cells assessed as inhibition of LPS-stimulated TNFalpha cleavage at 25 uM after 1 hr by AlphaScreen assay relative to control; type: cell-based; details: THP-1
Method in brief: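 THP-1 cells grown in RPMI 1640 with 10% FBS and 0.05 mM 2-mercaptoethanol; 3000 cells per well. Compound given in 3% DMSO for 1 h, then LPS added (1 μg/mL final) and cells incubated overnight at 37 °C. TNFα detected by AlphaScreen using anti-TNFα acceptor beads and streptavidin donor beads, each step 1 h in the dark at RT.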

[7] = target: T4, 72 kDa type IV collagenase (Homo sapiens, UniProt P08253); test: Inhibition of MMP2 (unknown origin) using Mca-KLPGL-Dnp-AR as substrate preincubated for 30 mins followed by substrate addition measured after 1 hr by fluorescence assay; method in brief: as §2
Target sequence in this assay (P08253 whole entry): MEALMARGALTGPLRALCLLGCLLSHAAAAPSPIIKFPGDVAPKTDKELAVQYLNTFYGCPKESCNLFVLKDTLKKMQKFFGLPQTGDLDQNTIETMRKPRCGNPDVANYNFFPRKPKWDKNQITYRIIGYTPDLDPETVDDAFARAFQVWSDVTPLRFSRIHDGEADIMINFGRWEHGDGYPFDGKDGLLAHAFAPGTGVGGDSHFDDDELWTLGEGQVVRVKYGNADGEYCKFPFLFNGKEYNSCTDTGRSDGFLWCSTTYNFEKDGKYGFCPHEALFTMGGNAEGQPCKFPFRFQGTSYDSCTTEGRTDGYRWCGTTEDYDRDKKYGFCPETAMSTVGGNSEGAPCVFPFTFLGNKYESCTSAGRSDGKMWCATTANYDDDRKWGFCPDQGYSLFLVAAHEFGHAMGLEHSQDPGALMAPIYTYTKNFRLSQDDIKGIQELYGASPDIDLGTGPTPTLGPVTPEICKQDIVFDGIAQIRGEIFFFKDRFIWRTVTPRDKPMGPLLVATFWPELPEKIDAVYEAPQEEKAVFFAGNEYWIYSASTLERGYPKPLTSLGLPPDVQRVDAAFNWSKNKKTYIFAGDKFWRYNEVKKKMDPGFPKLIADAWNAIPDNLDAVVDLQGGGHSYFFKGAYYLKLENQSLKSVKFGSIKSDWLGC

[8] = target: T5, Matrix metalloproteinase-14 (Homo sapiens, UniProt P50281); test: Inhibition of MMP14 (unknown origin) using Mca-KLPGL-Dnp-AR as substrate at 100 uM preincubated for 30 mins followed by substrate addition measured after 1 hr by fluorescence assay relative to control
[9] = target: T5, Matrix metalloproteinase-14; test: Inhibition of MMP14 (unknown origin) using Mca-KLPGL-Dnp-AR as substrate preincubated for 30 mins followed by substrate addition measured after 1 hr by fluorescence assay; method in brief: as §2
[10] = target: T2, Disintegrin and metalloproteinase domain-containing protein 17; test: Inhibition of ADAM17 in human A549 cells assessed as inhibition of PMA-stimulated heregulin shedding at 40 uM incubated for 1 hr followed by PMA stimulation measured after 1 hr; type: cell-based
Method in brief: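 Heregulin shedding in A549 cells, with all compounds tested at 40 μM.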

A549 = test: Cytotoxicity against human A549 cells assessed as inhibition of cell viability up to 33 uM after 72 hrs by CellTiter-Glo assay; type: cell-based; details: a549, 72 h
MDA-MB-231 = test: Cytotoxicity against human MDA-MB-231 cells assessed as inhibition of cell viability up to 33 uM after 72 hrs by CellTiter-Glo assay; type: cell-based; details: mda-mb-231, 72 h
Neutrophil collagenase [11] = target: T6, Neutrophil collagenase (Homo sapiens, UniProt P22894); test: Inhibition of MMP8 (unknown origin) using Mca-KLPGL-Dnp-AR as substrate at 100 uM preincubated for 30 mins followed by substrate addition measured after 1 hr by fluorescence assay relative to control; method in brief: as §2
Target sequence in this assay (P22894 101-467 limits assumed): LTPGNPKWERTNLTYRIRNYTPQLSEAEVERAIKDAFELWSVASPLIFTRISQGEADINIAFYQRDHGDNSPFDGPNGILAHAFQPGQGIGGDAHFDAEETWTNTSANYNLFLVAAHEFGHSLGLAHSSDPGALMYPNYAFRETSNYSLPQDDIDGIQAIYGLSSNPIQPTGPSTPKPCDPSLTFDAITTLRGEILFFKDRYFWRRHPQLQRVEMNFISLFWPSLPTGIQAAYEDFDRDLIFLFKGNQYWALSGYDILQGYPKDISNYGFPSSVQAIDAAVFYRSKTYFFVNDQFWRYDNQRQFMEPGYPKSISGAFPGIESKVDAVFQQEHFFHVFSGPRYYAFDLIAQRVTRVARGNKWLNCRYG

[12] = target: T4, 72 kDa type IV collagenase; test: Inhibition of MMP2 (unknown origin) using Mca-KLPGL-Dnp-AR as substrate at 100 uM preincubated for 30 mins followed by substrate addition measured after 1 hr by fluorescence assay relative to control; method in brief: as §2
Target sequence in this assay (P08253 110-660 limits assumed): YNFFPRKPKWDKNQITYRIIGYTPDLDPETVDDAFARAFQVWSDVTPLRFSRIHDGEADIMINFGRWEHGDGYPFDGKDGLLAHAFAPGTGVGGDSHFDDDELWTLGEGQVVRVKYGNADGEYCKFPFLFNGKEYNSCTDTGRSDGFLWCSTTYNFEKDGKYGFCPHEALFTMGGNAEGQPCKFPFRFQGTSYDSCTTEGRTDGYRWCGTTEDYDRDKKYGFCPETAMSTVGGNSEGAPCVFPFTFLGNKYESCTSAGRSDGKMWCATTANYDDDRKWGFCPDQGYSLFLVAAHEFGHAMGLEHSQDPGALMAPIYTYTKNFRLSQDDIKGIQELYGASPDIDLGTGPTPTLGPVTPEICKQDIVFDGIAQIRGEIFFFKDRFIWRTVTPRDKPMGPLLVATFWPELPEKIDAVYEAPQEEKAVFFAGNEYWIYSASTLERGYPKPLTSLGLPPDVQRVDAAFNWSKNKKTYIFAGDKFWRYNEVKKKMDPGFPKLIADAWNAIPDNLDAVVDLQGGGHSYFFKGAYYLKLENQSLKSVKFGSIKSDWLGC

[13] = target: T2, Disintegrin and metalloproteinase domain-containing protein 17; test: Inhibition of ADAM17 in human A549 cells assessed as effect on PMA-stimulated TGFalpha shedding up to 100 uM preincubated for 1 hr followed by PMA stimulation measured after 1 hr by ELISA; type: cell-based
Method in brief: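 TGFα shedding from PMA-treated A549 cells tested up to 100 μM. Marimastat at 10 μM served as control, with a non-PMA-treated control included; soluble TGFα measured in the supernatant.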

[14] = Cytotoxicity against CHOK1 cells assessed as inhibition of cell viability up to 33 uM after 72 hrs by CellTiter-Glo assay; type: cell-based, Cricetulus griseus; details: chinese hamster, cho-k1, 72 h
[15] = target: T3, Matrix metalloproteinase-9; test: Inhibition of MMP9 (unknown origin) using Mca-KLPGL-Dnp-AR as substrate at 100 uM preincubated for 30 mins followed by substrate addition measured after 1 hr by fluorescence assay relative to control; method in brief: as §2
[16] = target: T7, Disintegrin and metalloproteinase domain-containing protein 10 (Homo sapiens) (UniProt O14672); test: Inhibition of ADAM10 in human A549 cells assessed as inhibition of betacellulin shedding at 40 uM after 1 hr by ELISA; type: cell-based
T7 sequence (whole entry): T1 sequence (O14672 whole entry)
Method in brief: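 A549 cells were tested for betacellulin shedding at 40 μM, with Marimastat at 10 μM as control.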

Neutrophil collagenase [17] = target: T6, Neutrophil collagenase; test: Inhibition of MMP8 (unknown origin) using Mca-KLPGL-Dnp-AR as substrate preincubated for 30 mins followed by substrate addition measured after 1 hr by fluorescence assay; method in brief: as §2
Target sequence in this assay (P22894 whole entry): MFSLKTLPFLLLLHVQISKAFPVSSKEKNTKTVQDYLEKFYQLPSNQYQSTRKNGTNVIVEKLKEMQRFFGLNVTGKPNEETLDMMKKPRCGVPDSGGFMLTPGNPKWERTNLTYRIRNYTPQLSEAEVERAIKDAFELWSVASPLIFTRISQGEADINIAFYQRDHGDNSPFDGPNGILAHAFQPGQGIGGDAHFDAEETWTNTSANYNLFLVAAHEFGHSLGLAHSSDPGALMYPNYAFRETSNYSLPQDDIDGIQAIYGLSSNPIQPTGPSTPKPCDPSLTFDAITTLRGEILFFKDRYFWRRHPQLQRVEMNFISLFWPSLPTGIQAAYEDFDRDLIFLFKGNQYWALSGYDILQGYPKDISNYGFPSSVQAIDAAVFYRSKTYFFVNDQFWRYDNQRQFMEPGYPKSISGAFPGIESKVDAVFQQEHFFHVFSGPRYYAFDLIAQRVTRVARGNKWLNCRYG

[18] = target: T7, Disintegrin and metalloproteinase domain-containing protein 10 (Homo sapiens); test: Inhibition of ADAM10 in HTSMC assessed as inhibition of constitutive release of fractalkine/CX3CL1 at 10 uM preincubated for 30 mins measured after 4 to 24 hrs by ELISA
[19] = target: T7, Disintegrin and metalloproteinase domain-containing protein 10 (Homo sapiens); test: Inhibition of ADAM10 in HTSMC assessed as inhibition of PMA-stimulated release of CXCL16 at 10 uM preincubated for 30 mins followed by PMA challenge measured after 4 to 24 hrs by ELISA
[20] = target: T7, Disintegrin and metalloproteinase domain-containing protein 10 (Homo sapiens); test: Inhibition of ADAM10 (unknown origin) at 100 uM preincubated for 30 mins followed by substrate addition measured every 30 mins for 2 hrs by fluorescence assay relative to control; method in brief: as §1
HepG2 = test: Cytotoxicity against human HepG2 cells assessed as inhibition of cell viability up to 33 uM after 72 hrs by CellTiter-Glo assay; type: cell-based; details: hepg2, 72 h

T2 sequence (P78536 whole entry, the tested form may be a part): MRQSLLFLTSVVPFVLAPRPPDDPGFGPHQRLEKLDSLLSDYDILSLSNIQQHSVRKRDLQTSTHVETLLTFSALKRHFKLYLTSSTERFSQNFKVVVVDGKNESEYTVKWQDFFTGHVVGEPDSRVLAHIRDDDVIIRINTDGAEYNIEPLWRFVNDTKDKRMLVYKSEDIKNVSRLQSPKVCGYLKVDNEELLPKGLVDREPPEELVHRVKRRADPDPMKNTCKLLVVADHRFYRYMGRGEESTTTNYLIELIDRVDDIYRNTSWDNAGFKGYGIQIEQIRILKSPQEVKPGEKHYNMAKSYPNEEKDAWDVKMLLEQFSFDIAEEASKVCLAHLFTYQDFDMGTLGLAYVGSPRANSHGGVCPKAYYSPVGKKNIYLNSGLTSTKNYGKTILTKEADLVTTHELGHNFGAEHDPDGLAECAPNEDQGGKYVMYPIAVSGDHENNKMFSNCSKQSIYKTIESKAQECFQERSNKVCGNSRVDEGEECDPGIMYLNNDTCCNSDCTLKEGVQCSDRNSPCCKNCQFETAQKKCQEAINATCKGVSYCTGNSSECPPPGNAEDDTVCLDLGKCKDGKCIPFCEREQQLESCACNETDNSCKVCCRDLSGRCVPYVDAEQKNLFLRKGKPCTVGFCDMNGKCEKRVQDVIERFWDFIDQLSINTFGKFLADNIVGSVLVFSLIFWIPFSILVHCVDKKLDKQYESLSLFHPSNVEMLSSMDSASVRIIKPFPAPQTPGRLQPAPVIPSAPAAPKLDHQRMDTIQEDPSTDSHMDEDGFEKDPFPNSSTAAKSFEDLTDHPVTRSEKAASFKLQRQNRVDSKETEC
T3 sequence (P14780 whole entry): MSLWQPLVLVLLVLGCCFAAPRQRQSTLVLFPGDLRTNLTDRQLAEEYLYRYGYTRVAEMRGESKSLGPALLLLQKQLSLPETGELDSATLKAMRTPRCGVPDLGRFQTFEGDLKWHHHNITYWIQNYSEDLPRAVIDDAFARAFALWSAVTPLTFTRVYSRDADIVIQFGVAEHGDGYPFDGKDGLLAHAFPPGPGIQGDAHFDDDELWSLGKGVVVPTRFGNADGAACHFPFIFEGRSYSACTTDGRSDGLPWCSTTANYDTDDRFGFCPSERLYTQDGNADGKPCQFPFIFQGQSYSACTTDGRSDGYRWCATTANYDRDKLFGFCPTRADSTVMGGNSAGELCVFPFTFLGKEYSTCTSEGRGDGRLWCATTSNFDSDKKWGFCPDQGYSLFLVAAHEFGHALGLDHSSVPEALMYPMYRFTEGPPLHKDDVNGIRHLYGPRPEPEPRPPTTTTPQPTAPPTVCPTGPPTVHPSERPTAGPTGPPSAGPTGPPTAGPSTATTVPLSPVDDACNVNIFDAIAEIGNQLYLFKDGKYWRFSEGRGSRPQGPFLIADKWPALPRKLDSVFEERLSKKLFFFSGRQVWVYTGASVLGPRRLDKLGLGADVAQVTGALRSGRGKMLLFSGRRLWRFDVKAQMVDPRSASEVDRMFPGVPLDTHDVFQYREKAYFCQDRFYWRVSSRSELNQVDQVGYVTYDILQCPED

Compound: CCCC[C@H]1CN([C@@H](Cc2ccc(O)cc2)CN2CCC[C@H]2CN2C(=O)C(=O)NC[C@@H]2CCC)C(=O)C(=O)N1CCC12CC3CC(CC(C3)C1)C2
- IC50 [1]: > 100 µM
- IC50 [2]: 6.5 µM

Compound: O=C1NC[C@H](Cc2ccccc2)N(C[C@@H]2CCCN2C[C@H](Cc2ccccc2)N2C[C@H](Cc3ccc(O)cc3)N(CCC34CC5CC(CC(C5)C3)C4)C(=O)C2=O)C1=O
- IC50 [1]: > 100 µM
- IC50 [3]: > 100 µM
- inhibition [4]: 62%
- inhibition [5]: 100%
- inhibition [6]: 44%
- IC50 [7]: > 100 µM
- inhibition [8]: 0%
- IC50 [9]: > 100 µM
- inhibition [10]: 0%
- Activity (A549): Non-toxic
- Activity (MDA-MB-231): Non-toxic
- inhibition (Neutrophil collagenase [11]): 0%
- inhibition [12]: 0%
- inhibition [13]: 0%
- Activity [14]: Non-toxic
- inhibition [15]: 0%
- inhibition [16]: 0%
- IC50 (Neutrophil collagenase [17]): > 100 µM
- inhibition [18]: 0%
- IC50 [2]: 11 µM
- inhibition [19]: 0%
- inhibition [20]: 0%
- Activity (HepG2): Non-toxic

Compound: O=C1NC[C@@H](Cc2ccc3ccccc3c2)N(C[C@@H]2CCCN2C[C@H](Cc2ccc(O)cc2)N2C[C@H](Cc3ccc(O)cc3)N(CCC34CC5CC(CC(C5)C3)C4)C(=O)C2=O)C1=O
- IC50 [1]: > 100 µM
- IC50 [2]: 8.1 µM

Compound: O=C1NC[C@@H](Cc2ccc3ccccc3c2)N(C[C@@H]2CCCN2C[C@H](Cc2ccc(O)cc2)N2C[C@@H](Cc3ccc4ccccc4c3)N(CCC34CC5CC(CC(C5)C3)C4)C(=O)C2=O)C1=O
- IC50 [1]: > 100 µM
- IC50 [2]: 5.7 µM

Compound: CCC[C@H]1CNC(=O)C(=O)N1C[C@@H]1CCCN1C[C@H](Cc1ccc(O)cc1)N1C[C@H](Cc2ccc3ccccc3c2)N(CCC23CC4CC(CC(C4)C2)C3)C(=O)C1=O
- IC50 [1]: > 100 µM
- IC50 [2]: 10 µM

Compound: CCC[C@H]1CNC(=O)C(=O)N1C[C@@H]1CCCN1C[C@H](Cc1ccc(O)cc1)N1C[C@@H](Cc2ccc3ccccc3c2)N(CCC23CC4CC(CC(C4)C2)C3)C(=O)C1=O
- IC50 [1]: > 100 µM
- IC50 [2]: 7.9 µM

Compound: CCC[C@H]1CNC(=O)C(=O)N1C[C@@H]1CCCN1C[C@H](Cc1ccc(O)cc1)N1C[C@H](Cc2ccc(O)cc2)N(CC23CC4CC(CC(C4)C2)C3)C(=O)C1=O
- IC50 [1]: > 100 µM
- IC50 [2]: 10 µM

Compound: O=C1NCC(Cc2ccccc2)N(C[C@@H]2CCCN2C[C@@H](CC2CCCCC2)N2C[C@H](Cc3ccccc3)N(CCc3ccccc3)C(=O)C2=O)C1=O (single isomer, unassigned)
- inhibition [5]: 100%
- inhibition [6]: 0%
- inhibition [8]: 0%
- inhibition [10]: 34%
- inhibition (Neutrophil collagenase [11]): 0%
- inhibition [12]: 0%
- inhibition [13]: 0%
- inhibition [15]: 0%
- inhibition [16]: 0%
- inhibition [20]: 0%

Compound: CCC[C@H]1CNC(=O)C(=O)N1C[C@@H]1CCCN1C[C@H](Cc1ccc(O)cc1)N1C[C@H](Cc2ccc(O)cc2)N(CC2CCCC2)C(=O)C1=O
- IC50 [1]: > 100 µM
- IC50 [2]: 35 µM
